Experimental data from publication PMC12126168 (Drug Design, Development and Therapy, 2025).

What was measured:
[1] = system: various tumor cell lines; test: Antiproliferative activity on various tumor cell lines; assay type: cell-based; conditions: read-out: IC50 against a variety of cell lines
Procedure, shortened: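 Cells seeded at 1000 per well in 18 μL medium and pre-incubated 24 h at 37°C, 5% CO2. Test compound in DMSO (final DMSO <0.1%) added at 10 points, 2-fold dilutions from 10 μM, then cultured 72 h. Cell-Titer glo reagent added and […]. Inhibition computed per concentration and IC50 obtained from sigmoid curve fit.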

[2] = Single-dose pharmacokinetics in SD rats; assay type: in vivo; conditions: after gavage or tail vein injection of V12
Procedure, shortened: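 Male SD rats (240–280 g), 4 groups of 3. Compound in DMSO/castor oil/saline 5%/5%/90%, dosed 1 mg/kg i.v. or 10 mg/kg orally. Blood drawn from fundus venous plexus at 2, 5, 15, 30 min and 1, 2, 4, 8, 24 h into heparin tubes, then centrifuged at 4°C for plasma. Plasma levels measured by LC-MS/MS with non-compartmental analysis.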

[3] = Body weight of nude mice after oral administration; assay type: in vivo; conditions: oral doses 100 mg/kg and 300 mg/kg

SMILES | IC50 [1] [nM] | metabolism in vivo [2] | body weight of the nude mice [3]
CONC(=O)c1cccc2c1cc(C)n2-c1nc2c(c(NCc3ccccc3)n1)CCCN2 [V12, 1-(4-(Benzylamino)-5,6,7,8-Tetrahydropyrido[2,3-D]pyrimidin-2-Yl)-N-Methoxy-2-Methyl-1H-Indole-4-Carboxamide] | < 1000 | rapidly metabolizes into V13 | comparable to that of the control group
Cc1cc2c(C(=O)O)cccc2n1-c1nc2c(c(NCc3ccccc3)n1)CCCN2 [V13, 1-(4-(Benzylamino)-5,6,7,8-Tetrahydropyrido[2,3-D]pyrimidin-2-Yl)-2-Methyl-1H-Indole-4-Carboxylic Acid] | < 1000 | – | –
